# Screens: PubChem, Sanford-Burnham Center for Chemical Genomics
# SENP1 inh: blocks the human SENP1 SUMO protease catalytic domain | recombinant SENP1 catalytic domain, CyPet-SUMO1-YPet FRET cleavage | inhibition, % at 10 µM | 360,000 compounds, 0.21% hits | Q9P0U3;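 active means inhibition at least 30% at 10 µM, raw YFP signal under a set limit, fluorescence ratio 0.5 to 1.5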;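 further: 0% = enzyme with DMSO and 100% = no enzyme wells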
#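 material = recombinant human SENP1 catalytic domain, His6-tagged | quantity = 20 pM enzyme | reagent = 25 nM SUMO1 FRET substrate | compound dosing = 10 µM single point, 0.5% DMSO | timing = 50 min enzyme reaction, room temperature, light-protected | detection = FRET, CFP and YFP emission | control set = no-enzyme low, enzyme-DMSO high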
# SENP7 inh: inhibitors of human SENP7 protease. 330,000 compounds, 1.5% hits. recombinant SENP7, Z-RLRGG-aminoluciferin luminescence, 40 min. inhibition, % at 5 µM;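 active means inhibition above about 50% at the single test dose, limit read from the data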;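 further: plate controls were DMSO with enzyme for no effect and no enzyme buffer wells for full effect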
# SENP8 block-1: SENP8 protease inhibition | Q96LD8 | purified SENP8, Z-RLRGG-aminoluciferin cleavage, luminescence | inhibition, % at 10 µM | 330,000 compounds, 1.2% hits | AID 2540; in the data active means inhibition above about 50%
# SENP6 block: inhibitors of human SENP6 protease | Q9GZR1 | Recombinant SENP6 catalytic domain, aminoluciferin luminescence | inhibition, % at 10 µM | 330,000 compounds, 1.8% hits | AID 2599;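 active means inhibition above about 50% at the single tested dose, limit read from the data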;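 further: plate controls were DMSO wells with enzyme for no effect and DMSO wells lacking enzyme for full effect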
# SENP8 block-2: inhibitors of human SENP8 protease. 360,000 compounds, 0.64% hits. inhibition, % at 20 µM. recombinant SENP8, Nedd8 substrate fluorescence. Q96LD8; in the data active means inhibition mostly above about 40%, no sharp cut-off; inactive means mostly below about 27%
# Apaf-1 inh: inhibitors of human Apaf-1 apoptosome. 330,000 compounds, 0.71% hits. inhibition, % at 20 µM. O14727. reconstituted apoptosome caspase-3 activity, DEVD-Rh110 fluorescence; active means inhibition of at least 40% at 20 µM;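 further: plate controls were DMSO wells for no effect and DEVD-CHO caspase inhibitor wells for full effect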
# Target sequence (O14727 whole entry, looked up): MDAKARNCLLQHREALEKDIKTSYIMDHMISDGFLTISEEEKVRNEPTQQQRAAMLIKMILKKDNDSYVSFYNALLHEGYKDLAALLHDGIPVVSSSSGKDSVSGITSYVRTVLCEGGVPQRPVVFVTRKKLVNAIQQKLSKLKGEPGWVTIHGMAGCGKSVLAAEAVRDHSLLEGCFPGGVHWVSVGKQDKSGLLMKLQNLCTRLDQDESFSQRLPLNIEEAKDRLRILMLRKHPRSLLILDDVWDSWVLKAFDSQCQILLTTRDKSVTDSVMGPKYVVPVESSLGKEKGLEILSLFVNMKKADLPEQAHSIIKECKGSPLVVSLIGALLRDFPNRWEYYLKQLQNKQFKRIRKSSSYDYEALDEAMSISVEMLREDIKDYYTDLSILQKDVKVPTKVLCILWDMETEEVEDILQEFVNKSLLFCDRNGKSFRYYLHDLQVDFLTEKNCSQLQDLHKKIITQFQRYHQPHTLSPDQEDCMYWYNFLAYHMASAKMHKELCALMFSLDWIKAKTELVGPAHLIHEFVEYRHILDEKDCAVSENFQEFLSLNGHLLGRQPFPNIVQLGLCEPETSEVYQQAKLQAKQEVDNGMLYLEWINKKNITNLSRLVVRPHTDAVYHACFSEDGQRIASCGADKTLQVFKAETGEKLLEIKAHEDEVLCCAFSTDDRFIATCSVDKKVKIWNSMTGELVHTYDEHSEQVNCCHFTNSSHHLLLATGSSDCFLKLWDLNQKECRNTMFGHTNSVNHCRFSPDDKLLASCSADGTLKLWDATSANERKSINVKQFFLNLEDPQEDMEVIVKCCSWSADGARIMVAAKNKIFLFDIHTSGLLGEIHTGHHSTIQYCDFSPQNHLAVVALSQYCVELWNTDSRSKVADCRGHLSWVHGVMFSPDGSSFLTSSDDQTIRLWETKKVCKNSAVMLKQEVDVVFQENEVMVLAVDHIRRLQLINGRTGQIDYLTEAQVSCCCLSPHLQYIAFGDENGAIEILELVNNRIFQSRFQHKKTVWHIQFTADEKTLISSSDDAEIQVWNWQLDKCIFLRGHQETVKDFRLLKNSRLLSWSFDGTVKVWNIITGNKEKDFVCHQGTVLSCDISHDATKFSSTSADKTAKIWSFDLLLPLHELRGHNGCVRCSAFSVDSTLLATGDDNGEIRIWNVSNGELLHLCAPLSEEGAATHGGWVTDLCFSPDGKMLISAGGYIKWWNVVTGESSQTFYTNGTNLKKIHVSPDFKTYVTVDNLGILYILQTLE
#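 Material: reconstituted apoptosome with Apaf-1, cytochrome c, caspase-9, procaspase-3, dATP / Buffer or medium: pH 7.5 Hepes buffer with CHAPS, BSA, DTT / Also added: cytochrome c with DEVD-Rh110 / Schedule: compound with Apaf-1, dATP, procaspase-3 30 min, then 50 min reaction, room temperature / Technique: rhodamine 110 fluorescence at Ex 480/Em 540 nm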
# SENP8 confirm: human SENP8 inhibition, confirmed; shares compounds with SENP7 inh; Recombinant SENP8, Z-RLRGG-aminoluciferin luminescence, 60 min; inhibition, % at 12.5 µM; 6,200 compounds, 40% hits; AID 488912;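 active means mean inhibition across replicates above about 50%, limit read from the data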
# SENP6 conf: confirmation of human SENP6 protease inhibitors; inhibition, % at 12.5 µM; AID 488915; 6,200 compounds, 58% hits; recombinant SENP6, Z-RLRGG-aminoluciferin luminescence; shares compounds with SENP7 inh
# SENP7 conf: confirmation of human SENP7 protease inhibitors; recombinant SENP7, Z-RLRGG-aminoluciferin luminescence, 40 min; inhibition, % at 12.5 µM; shares compounds with SENP7 inh; 6,200 compounds, 69% hits
# Casp3 select: caspase-3 inhibition (SENP selectivity assay); shares compounds with SENP7 inh; purified caspase-3, Z-DEVD-aminoluciferin luminescence, 60 min; inhibition, % at 12.5 µM; 6,200 compounds, 60% hits; AID 488918;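 active means mean inhibition above about 50%, limit read from the data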;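 further: plate controls were enzyme with DMSO for no effect and wells without caspase-3 for full effect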
# Luc interf: interferes with luciferase luminescence in SENP counter-screen; Pre-incubated SENP8/Z-RLRGG-aminoluciferin, luciferase luminescence interference; 6,200 compounds, 39% hits; inhibition, % at 12.5 µM; AID 488919; shares compounds with SENP7 inh;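 active means mean inhibition above about 50% when retested at one dose, limit read from the data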;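 further: plate controls were DMSO wells with completed reaction for no effect and substrate without enzyme for full effect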
# Active calls of the source: *; i = inactive; · = no result shown. An excerpt weighted towards active compounds, which were near 2.9% of everything screened.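 How the source made its calls, unless noted: active means mean inhibition above about 50% in the one-dose retest (limit read from the data); inactive means the rest.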
SMILES,SENP1 inh,SENP7 inh,SENP8 block-1,SENP6 block,SENP8 block-2,Apaf-1 inh,SENP8 confirm,SENP6 conf,SENP7 conf,Casp3 select,Luc interf
Cc1nc(Nc2ccc(F)cc2)nc(Nc2ccc(F)cc2)c1[N+](=O)[O-],2,2,3,-2,34,-31,·,·,·,·,·
Cc1[nH]c2ccccc2c1/C=C/c1nc2ccccc2c(=O)[nH]1,-34,3,-16,-5,-406,6,·,·,·,·,·
O=C(Nc1nc2c(s1)CCCC2)C1COc2ccccc2O1 (centres undefined),0,59*,59*,67*,20,11,75*,73*,92*,67*,32
O=C(O)c1ccc(N2Cc3ccccc3C2)cc1O,3,-2,65*,70*,-3,-8,4,71*,89*,90*,75*
O=C(NNC(=S)Nc1ccccc1Cl)c1ccccc1Cl,0,50,74*,73*,8,8,40,28,18,10,13
Cc1occc1C(=O)N/N=C/c1cccc2ccccc12,2,92*,89*,90*,14,11,56*,88*,100*,89*,14
CCCC(=O)Nc1ccc2oc(-c3cncc(Br)c3)nc2c1,2,50,23,49,-417,-6,·,·,·,·,·
O=C(N/N=C/C(Cl)=C\c1ccccc1)c1cccs1,5,43,52*,63*,-19,18,9,59*,85*,31,9
C[C@H](CO)N1C[C@H](C)[C@@H](CN(C)S(=O)(=O)c2cccs2)Oc2c(NS(=O)(=O)c3cn(C)cn3)cccc2C1=O,0,9,-4,-3,2,6,·,·,·,·,·
Cc1ccc(C(NC(N)=O)c2ccccc2)cc1 (centres undefined),0,54*,9,3,12,-12,4,1,-2,-2,-2
OCCNCc1cc(Br)ccc1OCc1ccc(Cl)cc1,0,-8,-11,-5,16,1,·,·,·,·,·
Cc1ccc(OCc2cc(C(=O)N3CCCC(O)C3)no2)cn1 (centres undefined),1,6,7,-7,2,-2,·,·,·,·,·
COCCN1Cc2c(sc(C)c2C)N(C(=O)c2ccccc2)C1,-48,5,29,51*,-246,-2,4,1,32,30,49
CC(C)c1ccc(-c2csc(NC(=O)c3cccs3)c2C(=O)O)cc1,-1,29,91*,96*,-64,-15,11,98*,90*,84*,84*
CC(NC(=O)c1ccccc1)c1nnc(SCC(=O)Nc2nnc(C3CC3)s2)n1C (centres undefined),2,-2,-4,-8,11,5,·,·,·,·,·
Cc1ccc(S(=O)(=O)N2[C@@H](CO)CO[C@H]2CC(=O)c2ccccc2)cc1,1,·,·,·,23,·,·,·,·,·,·
COc1ccccc1-c1nc(-c2ccc(Br)cc2)no1,3,0,70*,71*,-7,-11,0,11,22,10,7
Cc1nccc(-c2cccc(NC(=O)Nc3ccc(Cl)cc3)c2)n1,0,-1,-3,-4,-11,-19,·,·,·,·,·
COc1ccc(NC(=O)N(CCO)Cc2cc3c(C)cc(C)cc3[nH]c2=O)cc1,0,0,-1,0,-12,0,·,·,·,·,·
CC1(C)Cc2c(sc(NC(=O)C(=O)N3CCCC3)c2C(=O)O)CO1,1,15,-7,4,22,-5,·,·,·,·,·
CC(C)c1nnc(NC(=O)CC(=O)Nc2ccccc2C(=O)O)s1,0,78*,71*,81*,22,2,87*,87*,98*,94*,86*
